Test results published in ChEMBL document CHEMBL4376814, “Novel cyclin-dependent kinase 9 (CDK9) inhibitor with suppression of cancer stemness activity against non-small-cell lung cancer” (Eur J Med Chem, 2019).
Activity calls are given as the source filed them. The calls are words filed in the database; no cut-off is given here.

Experiments:
[1] = molecular target: CDK4/Cyclin D3 (Homo sapiens) (UniProt P11802+P30281); experiment: Inhibition of recombinant full-length human CDK4/cyclinD3 at 1 uM using Rb fragment as substrate measured after 40 mins in presence of [gamma33P]ATP by scintillation counting method relative to control; type: protein-complex assay
Procedure, shortened: (§1)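 Percent inhibition of kinase activity at a single compound concentration, measured by the outsourced Eurofins KinaseProfiler panel. Values are the mean of two independent experiments.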

[2] = molecular target: Serine/threonine-protein kinase PAK 6 (Homo sapiens) (UniProt Q9NQU5); experiment: Inhibition of recombinant human PAK6 (382 to end residues) at 1 uM using RRRLSFAEPG as substrate measured after 40 mins in presence of [gamma33P]ATP by scintillation counting method relative to control
[3] = Half life in Sprague-Dawley rat liver microsomes at 2 uM in presence of NADPH measured up to 1 hr by HPLC analysis; type: ADME, Microsome
Procedure, shortened: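 Compound at 2 μM incubated at 37 °C with liver microsomes (1 mg/mL), 3 mM MgCl2 and 0.1 M phosphate buffer pH 7.4; 5 min preincubation, then started with 3 mM NADPH. Aliquots (n = 3) at 0, 10, 20, 30, 45, 60 min quenched with ice-cold acetonitrile, centrifuged, supernatant by HPLC. t1/2 from linear-regression kinetic constant k.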

[4] = molecular target: Ephrin type-B receptor 3 (Homo sapiens) (UniProt P54753); experiment: Inhibition of recombinant human EphB3 (599 to 920 residues) at 1 uM using poly(Glu, Tyr) 4:1 as substrate measured after 40 mins in presence of [gamma33P]ATP by scintillation counting method relative to control
Procedure, shortened: (§2)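 Single-point inhibition at 1 µM was measured in the Eurofins KinaseProfiler panel. Values are the mean of two independent experiments.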

[5] = molecular target: Tyrosine-protein kinase Yes (Homo sapiens) (UniProt P07947); experiment: Inhibition of recombinant full-length human YES at 1 uM using poly(Glu, Tyr) 4:1 as substrate measured after 40 mins in presence of [gamma33P]ATP by scintillation counting method relative to control
[6] = molecular target: Protein kinase C theta type (Homo sapiens) (UniProt Q04759); experiment: Inhibition of recombinant full-length human PKCtheta at 1 uM using histone H1as substrate measured after 40 mins in presence of [gamma33P]ATP by scintillation counting method relative to control
[7] = test system: Hepatocyte growth factor receptor (Homo sapiens), P08581 [Y1230D]; experiment: Inhibition of recombinant human MET A1209G/V1290L/Y1248D mutant (974 to end residues) at 1 uM using KKKGQEEEYVFIE as substrate measured after 40 mins in presence of [gamma33P]ATP by scintillation counting method relative to control
[8] = molecular target: TGF-beta receptor type-2 (Homo sapiens) (UniProt P37173); experiment: Inhibition of human TGFBR2 (188 to end residues) at 1 uM using myelin basic protein as substrate measured after 120 mins in presence of [gamma33P]ATP by scintillation counting method relative to control; procedure, shortened: as §1
NCI-H1299 = experiment: Antitumour activity against human H1299 cells xenografted in Balb/c mouse assessed as effect on cyclin T1 level at 20 to 80 mg/kg, po administered for 3 weeks by immunohistochemistry
MCF7 = experiment: Antiproliferative activity against human MCF7 cells assessed as inhibition of cell viability after 72 hrs by CCK-8 assay; type: functional, cell-based; settings: MCF7, 72 h
Procedure, shortened: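 Cells kept at 37 °C, 5% CO2 in DMEM or RPMI-1640 with 10% FBS and 1% penicillin/streptomycin, then seeded at 3000 cells/well (adherent) or 10,000 cells/well (suspension). Exposed to a range of concentrations for 72 h. CCK-8 added for 1-4 h before reading A450. […] Three independent experiments.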

A549 [9] = experiment: Downregulation of NANOG in human A549 cells at 0.25 to 1 uM by Western blot analysis; type: functional, cell-based
Homo sapiens = organism: Homo sapiens; experiment: Inhibition of recombinant full-length human JNK2alpha2 S51N mutant at 1 uM using ATF2 as substrate measured after 40 mins in presence of [gamma33P]ATP by scintillation counting method relative to control
A549 [10] = experiment: Antiproliferative activity against human A549 cells assessed as inhibition of cell viability at 1 uM after 72 hrs by CCK-8 assay relative to control; type: functional; settings: A549, 72 h
Procedure, shortened: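 Single-concentration viability screen using CCK-8. Cells were seeded at 3000/well and treated for 72 h. A450 read after 1-4 h with reagent. Percent inhibition calculated against untreated control and blank wells as (Ac−As)/(Ac−Ab)×100%.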

[11] = molecular target: Dual specificity protein kinase CLK2 (Homo sapiens) (UniProt P49760); experiment: Inhibition of recombinant human CLK2 (138 to end residues) at 1 uM using YRRAAVPPSPSLSRHSSPHQS(p) EDEEE as substrate measured after 40 mins in presence of [gamma33P]ATP by scintillation counting method relative to control; procedure, shortened: as §2
Chain of Dual specificity protein kinase CLK2 (Homo sapiens) (P49760 whole entry, looked up): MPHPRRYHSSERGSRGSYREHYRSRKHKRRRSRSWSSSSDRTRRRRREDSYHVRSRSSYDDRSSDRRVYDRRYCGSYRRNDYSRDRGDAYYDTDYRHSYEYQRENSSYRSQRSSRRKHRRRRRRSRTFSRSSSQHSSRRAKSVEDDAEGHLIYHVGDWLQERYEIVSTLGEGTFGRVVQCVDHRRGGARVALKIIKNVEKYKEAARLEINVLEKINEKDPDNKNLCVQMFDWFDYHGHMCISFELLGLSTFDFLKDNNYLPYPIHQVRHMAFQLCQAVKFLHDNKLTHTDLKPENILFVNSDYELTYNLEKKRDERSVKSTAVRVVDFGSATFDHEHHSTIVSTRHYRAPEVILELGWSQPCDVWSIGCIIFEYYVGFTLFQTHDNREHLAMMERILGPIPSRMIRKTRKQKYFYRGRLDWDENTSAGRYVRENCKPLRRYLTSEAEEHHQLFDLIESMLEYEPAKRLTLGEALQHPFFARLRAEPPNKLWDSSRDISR

Chain of Tyrosine-protein kinase Yes (Homo sapiens) (P07947 2-543 limits assumed): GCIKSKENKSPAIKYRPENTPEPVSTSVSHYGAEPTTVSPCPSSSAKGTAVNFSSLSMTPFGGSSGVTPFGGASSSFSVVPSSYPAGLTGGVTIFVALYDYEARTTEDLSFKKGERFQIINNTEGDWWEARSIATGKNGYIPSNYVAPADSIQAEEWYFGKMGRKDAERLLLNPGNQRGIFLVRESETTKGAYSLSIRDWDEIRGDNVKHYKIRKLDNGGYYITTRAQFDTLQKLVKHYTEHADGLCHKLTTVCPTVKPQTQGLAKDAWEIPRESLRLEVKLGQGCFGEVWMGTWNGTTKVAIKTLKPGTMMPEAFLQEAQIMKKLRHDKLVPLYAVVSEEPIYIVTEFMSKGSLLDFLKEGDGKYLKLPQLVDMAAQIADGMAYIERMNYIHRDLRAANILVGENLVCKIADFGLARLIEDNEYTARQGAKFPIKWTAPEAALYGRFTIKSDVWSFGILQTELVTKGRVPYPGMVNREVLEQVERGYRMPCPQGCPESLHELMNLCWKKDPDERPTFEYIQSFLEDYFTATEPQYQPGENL
Chain of Serine/threonine-protein kinase PAK 6 (Homo sapiens) (Q9NQU5 whole entry, looked up): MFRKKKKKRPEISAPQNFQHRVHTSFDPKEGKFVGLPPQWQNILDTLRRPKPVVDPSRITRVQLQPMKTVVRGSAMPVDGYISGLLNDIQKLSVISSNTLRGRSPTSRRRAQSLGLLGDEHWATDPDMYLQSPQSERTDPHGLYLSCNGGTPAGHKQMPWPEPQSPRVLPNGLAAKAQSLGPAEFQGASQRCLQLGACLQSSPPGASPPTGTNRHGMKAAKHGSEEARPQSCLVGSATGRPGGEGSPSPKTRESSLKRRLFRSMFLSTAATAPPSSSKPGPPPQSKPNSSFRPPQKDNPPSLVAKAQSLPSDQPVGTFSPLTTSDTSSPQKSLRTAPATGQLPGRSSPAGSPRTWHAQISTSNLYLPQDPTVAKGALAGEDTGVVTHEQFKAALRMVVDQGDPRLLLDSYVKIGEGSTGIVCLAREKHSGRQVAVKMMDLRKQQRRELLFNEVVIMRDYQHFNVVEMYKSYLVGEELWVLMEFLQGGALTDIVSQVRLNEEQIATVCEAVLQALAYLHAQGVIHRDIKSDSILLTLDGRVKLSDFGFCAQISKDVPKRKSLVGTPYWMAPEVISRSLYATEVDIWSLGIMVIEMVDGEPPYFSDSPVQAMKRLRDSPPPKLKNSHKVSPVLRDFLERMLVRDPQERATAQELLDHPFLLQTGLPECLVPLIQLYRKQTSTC
Chain of Ephrin type-B receptor 3 (Homo sapiens) (P54753 whole entry, the tested form may be a part): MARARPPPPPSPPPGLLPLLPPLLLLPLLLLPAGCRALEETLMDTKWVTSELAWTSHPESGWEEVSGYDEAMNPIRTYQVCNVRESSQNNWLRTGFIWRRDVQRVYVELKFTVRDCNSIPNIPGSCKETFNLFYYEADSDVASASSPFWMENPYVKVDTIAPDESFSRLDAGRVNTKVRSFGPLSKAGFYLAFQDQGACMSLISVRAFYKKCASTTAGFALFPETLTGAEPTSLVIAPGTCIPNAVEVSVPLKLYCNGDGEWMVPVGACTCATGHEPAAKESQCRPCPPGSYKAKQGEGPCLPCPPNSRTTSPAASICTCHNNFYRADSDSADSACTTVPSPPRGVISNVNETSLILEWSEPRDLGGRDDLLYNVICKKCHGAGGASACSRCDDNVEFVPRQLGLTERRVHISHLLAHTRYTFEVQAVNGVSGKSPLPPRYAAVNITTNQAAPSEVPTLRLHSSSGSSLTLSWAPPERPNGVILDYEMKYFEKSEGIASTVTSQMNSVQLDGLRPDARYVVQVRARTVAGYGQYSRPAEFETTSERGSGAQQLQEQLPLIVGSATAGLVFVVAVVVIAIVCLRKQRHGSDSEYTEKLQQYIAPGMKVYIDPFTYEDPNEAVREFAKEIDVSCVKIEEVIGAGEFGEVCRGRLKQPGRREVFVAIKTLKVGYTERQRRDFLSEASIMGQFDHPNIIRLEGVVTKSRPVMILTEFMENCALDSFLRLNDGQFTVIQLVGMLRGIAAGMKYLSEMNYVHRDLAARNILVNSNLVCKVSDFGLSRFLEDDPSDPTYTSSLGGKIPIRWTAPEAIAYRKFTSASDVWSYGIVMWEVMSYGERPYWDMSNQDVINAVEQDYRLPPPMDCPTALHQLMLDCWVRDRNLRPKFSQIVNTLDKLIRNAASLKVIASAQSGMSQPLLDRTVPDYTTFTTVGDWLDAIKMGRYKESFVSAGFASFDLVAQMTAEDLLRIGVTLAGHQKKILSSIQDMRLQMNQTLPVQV
Chain of TGF-beta receptor type-2 (Homo sapiens) (P37173 whole entry): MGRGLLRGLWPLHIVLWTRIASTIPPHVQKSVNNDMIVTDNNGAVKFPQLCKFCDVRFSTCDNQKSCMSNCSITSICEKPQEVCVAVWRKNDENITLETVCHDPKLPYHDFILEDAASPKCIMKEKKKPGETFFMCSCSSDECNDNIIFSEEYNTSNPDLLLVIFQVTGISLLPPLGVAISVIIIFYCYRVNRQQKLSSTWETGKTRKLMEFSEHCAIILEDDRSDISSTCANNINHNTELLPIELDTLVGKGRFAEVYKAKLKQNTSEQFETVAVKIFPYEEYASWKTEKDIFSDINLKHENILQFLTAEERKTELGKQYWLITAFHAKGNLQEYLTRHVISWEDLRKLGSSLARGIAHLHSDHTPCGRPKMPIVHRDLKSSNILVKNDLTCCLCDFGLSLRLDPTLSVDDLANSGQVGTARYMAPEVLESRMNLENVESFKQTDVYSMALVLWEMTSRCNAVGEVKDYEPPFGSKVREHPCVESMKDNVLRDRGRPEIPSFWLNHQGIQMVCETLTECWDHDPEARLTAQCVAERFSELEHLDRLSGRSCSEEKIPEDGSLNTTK
Chain of Protein kinase C theta type (Homo sapiens) (Q04759 whole entry, looked up): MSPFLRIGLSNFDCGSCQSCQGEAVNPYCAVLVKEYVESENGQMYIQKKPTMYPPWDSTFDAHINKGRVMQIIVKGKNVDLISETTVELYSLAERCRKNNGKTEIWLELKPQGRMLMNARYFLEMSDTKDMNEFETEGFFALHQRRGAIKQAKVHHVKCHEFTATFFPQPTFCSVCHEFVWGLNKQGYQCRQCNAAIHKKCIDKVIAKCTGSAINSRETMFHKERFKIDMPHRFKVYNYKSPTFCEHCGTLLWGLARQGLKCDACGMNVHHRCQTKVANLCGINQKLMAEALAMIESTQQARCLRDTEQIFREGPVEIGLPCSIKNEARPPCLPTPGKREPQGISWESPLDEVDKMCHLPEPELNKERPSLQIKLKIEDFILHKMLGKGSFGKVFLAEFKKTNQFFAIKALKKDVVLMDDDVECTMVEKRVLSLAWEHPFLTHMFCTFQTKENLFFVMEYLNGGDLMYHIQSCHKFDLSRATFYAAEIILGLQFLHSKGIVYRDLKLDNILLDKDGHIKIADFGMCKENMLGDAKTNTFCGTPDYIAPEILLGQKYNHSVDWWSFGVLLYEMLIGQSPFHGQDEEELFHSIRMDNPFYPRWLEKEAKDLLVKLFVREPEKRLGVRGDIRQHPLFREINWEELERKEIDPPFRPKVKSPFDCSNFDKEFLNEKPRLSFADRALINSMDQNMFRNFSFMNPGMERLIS

CN(C)C(=O)c1cc2cnc(Nc3ccc(NC(=O)CCCCCCCN=C=S)cc3)nc2n1C1CCCC1
inhibition [1]: 87%
inhibition [2]: 9%
half-life at 2 µM [3]: 40.8 min
inhibition [4]: 12%
inhibition [5]: 61%
inhibition [6]: 47%
inhibition [7]: 68%
inhibition [8]: 15%
Activity (NCI-H1299): inactive
IC50 (MCF7): 1740 nM
Activity (A549 [9]): Active
inhibition (Homo sapiens): 40%
inhibition at 1 µM (A549 [10]): 85.6%
inhibition [11]: 12%
